In paper PMC5707466 (Chemical Science, 2015):
Read-outs that look alike come from different tables or passages of the source. Each block holds one molecule with its values, some of them ahead of it. Where no end group is shown, it is not given here. [ ]: non-standard residue; d: D form. AzaTyr = not defined here

Key:
[1] = with microporous membrane
[2] = SPR calibration with sucrose solutions; type: physicochemical; conditions: absence of the microporous membrane; calibration slope
Method in brief: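 The SPR instrument was calibrated without the microporous membrane by successive injections of sucrose solutions with refractive indices from 1.33772 to 1.35589. Sensitivity is the response per refractive index unit (nm/RIU).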

[3] = Theoretical effective diffusion through microporous membrane; conditions: 200 nm membrane pore radius
Method in brief: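 This is a calculation, not a measurement: Deff/D0 through the membrane was computed with the Renkin equation from hydrodynamic radius (RH) and pore radius (RP), with a membrane pore diameter of 0.4 μm. Theoretical effective diffusion times assumed continuous stirring of the chambers.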

[4] = SPR monitoring of sucrose diffusion/equilibration in dialysis chamber; type: physicochemical; conditions: for t eff unstirred (experimental): passive mixing, fit of SPR data with eqn (2); for experimental effective diffusion time: unstirred
Method in brief: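 The dialysis chamber was a PDMS spacer (150 μm–1.0 mm) on the gold prism, filled with PBS and topped by a 0.4 μm-pore membrane. The sensor carried a 3-MPA-LHDLHD-OH monolayer. Sucrose was injected into the reservoir, and the SPR response was followed in the sensing chamber. Neither chamber was stirred, so mixing was by diffusion only. Effective diffusion time was fitted with c = ceq(1 – e^(–t/teff)).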

CD36 [5] = molecular target: T1, CD36 (Homo sapiens, UniProt P16671); assay: CD36 SPR biosensor with dialysis chamber; type: binding; conditions: for SPR signal change: 10 μM peptide, buffer (PBS), CD36 sensor
Method in brief: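 Hexahistidine-tagged CD36 was captured by Cu2+ chelation on a 3-MPA-LHDLHD-OH monolayer. The monolayer was self-assembled overnight, then NTA-coupled via EDC/NHS. A PDMS spacer was filled with PBS and capped with a 0.4 μm-pore membrane. Peptide in PBS, untreated serum or whole blood was injected into the reservoir for 90 min per concentration. Triplicates ran in separate sensing chambers, with blank serum/blood in the reference channel and background subtracted.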

CD36 [6] = molecular target: T1, CD36; conditions: saline solution (stated for DBG178); CD36 SPR biosensor; cited from earlier work
CD36 [7] = molecular target: T1, CD36; assay: CD36 SPR biosensor without dialysis chamber; type: binding; conditions: matrix not stated
[8] = molecular target: hexahistidine-tagged type B scavenger receptor CD36 (cluster of differentiation 36) (UniProt P16671); assay: SPR
[9] = molecular target: hexahistidine-tagged type B scavenger receptor CD36 (cluster of differentiation 36) (UniProt P16671); assay: SPR; remark: listed apart in the source
[10] = molecular target: hexahistidine-tagged type B scavenger receptor CD36 (cluster of differentiation 36) (UniProt P16671); assay: SPR; remark: listed apart in the source

T1 sequence (P16671 whole entry): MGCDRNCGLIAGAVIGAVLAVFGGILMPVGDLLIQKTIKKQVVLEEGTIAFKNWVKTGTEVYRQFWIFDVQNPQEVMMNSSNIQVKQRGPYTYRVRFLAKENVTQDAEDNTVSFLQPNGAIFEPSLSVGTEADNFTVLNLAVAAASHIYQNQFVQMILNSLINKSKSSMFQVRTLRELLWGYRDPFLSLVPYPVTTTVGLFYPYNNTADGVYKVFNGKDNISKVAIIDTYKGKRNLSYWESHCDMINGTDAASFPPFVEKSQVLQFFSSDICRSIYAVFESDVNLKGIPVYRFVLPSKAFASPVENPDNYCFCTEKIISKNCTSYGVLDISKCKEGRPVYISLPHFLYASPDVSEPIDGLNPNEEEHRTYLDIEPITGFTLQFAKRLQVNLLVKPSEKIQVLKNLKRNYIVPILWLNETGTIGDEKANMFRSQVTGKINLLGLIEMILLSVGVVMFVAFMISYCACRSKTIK
Chain of hexahistidine-tagged type B scavenger receptor CD36 (cluster of differentiation 36) (P16671 whole entry): as above

SPR sensitivity without microporous membrane [2]: 2221 nm/RIU
RH/RP [3]: 0.00235
t eff unstirred (experimental) ([4]; spacer 0.15 mm): 5529 s
t eff unstirred (experimental) ([4]; spacer 0.30 mm): 9892 s
t eff unstirred (experimental) ([4]; spacer 0.60 mm): 26 590 s
experimental effective diffusion time ([4]; spacer 1 mm (1000 μm), b26 prints unit as hours): 15.5 h
t eff unstirred (experimental) ([4]; spacer 1.00 mm): 55 687 s
experimental effective diffusion time ([4]; spacer 150 μm): 1.5 h
increase in equilibration time of the sensing chamber in absence of mixing ([4]; spacer 150 μm, unstirred experimental vs stirred theoretical): 300 fold
Molecule: OC[C@H]1O[C@@](CO)(O[C@H]2O[C@H](CO)[C@@H](O)[C@H](O)[C@H]2O)[C@@H](O)[C@@H]1O [Sucrose, sucrose]

SPR response (CD36 [5]; 7.5 μM, human serum, dialysis chamber, 90 min, reference-subtracted, triplicate): 0.49 ± 0.02 nm
SPR signal change (CD36 [5]; dialysis chamber): 0.28 ± 0.11 nm
concentrations that could not be detected (CD36 [5]; dialysis chamber, saline/PBS, 90 min per concentration): below 5 μM
difference in SPR response with vs without dialysis chamber (CD36 [5]; highest concentration): 12%
SPR response with the microdialysis chamber (CD36 [5]; highest concentration, matrix not stated): 0.78 nm
calibration curve signal in human serum (in words) (CD36 [5]; human serum vs PBS, same concentration range, Fig. 3): increased in signal compared to PBS
analysis time sufficient to reach equilibrium of the SPR sensor (CD36 [5]; whole blood, dialysis chamber, Fig. SI4): 90 min
SPR response in whole blood (in words) (CD36 [5]; whole human blood, 5, 7.5 and 10 μM, vs human serum, Fig. 3): in great agreement with human serum
SPR response without the dialysis chamber (CD36 [7]; 8.75 μM, no dialysis chamber): 0.71 ± 0.10 nm
SPR response without the microporous membrane (CD36 [7]; highest concentration): 0.89 nm
Molecule: His-D-Trp-Ala-AzaTyr-D-Phe-Lys-NH2 [DBG178]
SPR response at nanomolar concentrations (CD36 [5]; nanomolar range, dialysis chamber): below the detection limit of the SPR sensor
Kd (CD36 [6]): 5 µM

The next lines start with the molecule.

Molecule: BSA: bovine serum albumin (BSA) (MW = 66.4 kDa)
diffusion time required to observe a significant SPR response / large shift [1]: ~8 h

Molecule: His-D-Trp-AzaLeu-Trp-D-Phe-Ala-NH2 [CP-2B(i), reference compound]
SPR signal change (CD36 [5]; dialysis chamber): –0.073 ± 0.030 nm
Kd (CD36 [6]): 31 µM

Molecule: H[dW]A[AzaTyr][dF]K-NH2 (reading uncertain; also: printed as His-D-Trp-Ala-AzaTyr-D-Phe-Lys-NH2) [DBG178 (His-D-Trp-Ala-AzaTyr-D-Phe-Lys-NH2)]
Kd [8]: 17 µM
SPR response at 7.5 uM [8]: 0.49 nm
SPR response at 8.75 uM [8]: 0.71 nm
SPR response at the highest concentration [8]: 0.89 nm
SPR signal change at 10 uM [8]: 0.28 nm
SPR response at the highest concentration [9]: 0.78 nm
SPR response at 7.5 uM [10]: 0.46 nm
